Data taken from ChEMBL document CHEMBL1156948, “Statistical molecular design of a focused salicylidene acylhydrazide library and multivariate QSAR of inhibition of type III secretion in the Gram-negative bacterium Yersinia” (Bioorg Med Chem, 2010).
≈ marks a conversion by molar mass, not a printed value. Calls of active or inactive are those of the source.

Assays:
[1] = test system: Yersinia pseudotuberculosis YPIII; experiment: Inhibition of T3S in Yersinia pseudotuberculosis YPIII expressing yopE-luxAB at 6.25 uM after 3 hrs by luciferase reporter gene assay
Summary of the method: (§1)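 Strain YPIII pIB102 (yopE-luxAB) grown overnight at room temperature in BHI with 5 mM EGTA and 20 mM MgCl2 (calcium depletion), adjusted to OD600 0.088–0.095. Compound added from DMSO at 1.56–200 µM final (eight concentrations). Shaken 1 h at room temperature, then 2 h at 37 °C. Decanal added and light emission read immediately. Triplicates, repeated at least three times.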

[2] = test system: Yersinia pseudotuberculosis YPIII; experiment: Inhibition of T3S in Yersinia pseudotuberculosis YPIII expressing yopE-luxAB at 25 uM after 3 hrs by luciferase reporter gene assay; summary of the method: as §1
[3] = test system: Escherichia coli; experiment: Antibacterial activity against Escherichia coli DH5[alpha] at 100 uM after 23 hrs by broth dilution assay; type: functional, organism-based
Summary of the method: (§2)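 Overnight LB culture of E. coli DH5α grown at 37 °C, diluted to OD600 0.1 in LB with 2.5 mM CaCl2; compound added from DMSO stock to final 50 or 100 µM. Incubated at 37 °C with absorbance at 595 nm followed over 23 h.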

[4] = test system: Yersinia pseudotuberculosis YPIII; experiment: Inhibition of T3S in Yersinia pseudotuberculosis YPIII expressing yopE-luxAB at 50 uM after 3 hrs by luciferase reporter gene assay; summary of the method: as §1
[5] = test system: Yersinia pseudotuberculosis YPIII; experiment: Inhibition of T3S in Yersinia pseudotuberculosis YPIII expressing yopE-luxAB at 1.56 uM after 3 hrs by luciferase reporter gene assay; summary of the method: as §1
[6] = test system: Yersinia pseudotuberculosis YPIII; experiment: Inhibition of T3S in Yersinia pseudotuberculosis YPIII expressing yopE-luxAB at 100 uM after 3 hrs by luciferase reporter gene assay; summary of the method: as §1
[7] = test system: Yersinia pseudotuberculosis; experiment: Antibacterial activity against Yersinia pseudotuberculosis expressing pIB102 at 100 uM after 23 hrs by broth dilution assay; type: functional, organism-based
Summary of the method: (§3)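 Wild-type pIB102 grown overnight in LB at room temperature, diluted to OD600 = 0.1 in LB with 2.5 mM CaCl2. Compound added from DMSO stock to final 50 and 100 µM. Incubated at 37 °C with absorbance at 595 nm read over 23 h.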

[8] = test system: Yersinia pseudotuberculosis YPIII; experiment: Inhibition of T3S in Yersinia pseudotuberculosis YPIII expressing yopE-luxAB at 12.5 uM after 3 hrs by luciferase reporter gene assay; summary of the method: as §1
[9] = test system: Yersinia pseudotuberculosis; experiment: Antibacterial activity against Yersinia pseudotuberculosis expressing pIB102 at 50 uM after 23 hrs by broth dilution assay; type: functional, organism-based; summary of the method: as §3
[10] = molecular target: Tyrosine-protein phosphatase YopH (Yersinia pseudotuberculosis serotype I (strain IP32953)) (UniProt P08538); experiment: Inhibition of YopH in Yersinia pseudotuberculosis YPIII expressing yopE-luxAB treated 3 hrs before substrate addition measured after 15 mins by microplate reader
Chain of Tyrosine-protein phosphatase YopH (Yersinia pseudotuberculosis serotype I (strain IP32953)) (P08538 whole entry): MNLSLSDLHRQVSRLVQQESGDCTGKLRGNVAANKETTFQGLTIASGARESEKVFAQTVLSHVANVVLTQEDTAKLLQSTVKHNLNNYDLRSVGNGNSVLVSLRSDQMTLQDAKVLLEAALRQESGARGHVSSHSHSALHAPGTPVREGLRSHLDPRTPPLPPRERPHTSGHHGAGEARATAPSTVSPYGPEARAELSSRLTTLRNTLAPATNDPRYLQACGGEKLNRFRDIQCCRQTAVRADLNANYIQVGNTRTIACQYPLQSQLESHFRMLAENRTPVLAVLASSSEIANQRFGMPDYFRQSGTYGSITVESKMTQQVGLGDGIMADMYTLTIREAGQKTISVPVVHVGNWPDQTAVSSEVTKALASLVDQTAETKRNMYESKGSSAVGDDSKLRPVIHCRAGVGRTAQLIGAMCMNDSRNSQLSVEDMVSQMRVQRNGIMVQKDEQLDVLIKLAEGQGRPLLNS
Summary of the method: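 Same calcium-depleted YPIII pIB102 cultures and compound exposure (1 h room temperature, then 2 h 37 °C). An aliquot of the bacterial suspension was mixed with 25 mM p-nitrophenyl phosphate, 40 mM MES pH 5.0, 1.6 mM DTT. Incubated 15 min at 37 °C, quenched with 1 M NaOH, absorbance read at 405 nm. Triplicates, repeated at least three times.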

[11] = test system: Yersinia pseudotuberculosis YPIII; experiment: Inhibition of T3S in Yersinia pseudotuberculosis YPIII expressing yopE-luxAB at 200 uM after 3 hrs by luciferase reporter gene assay; summary of the method: as §1
[12] = test system: Yersinia pseudotuberculosis YPIII; experiment: Inhibition of T3S in Yersinia pseudotuberculosis YPIII expressing yopE-luxAB at 3.13 uM after 3 hrs by luciferase reporter gene assay; summary of the method: as §1
[13] = test system: Escherichia coli; experiment: Antibacterial activity against Escherichia coli DH5[alpha] at 50 uM after 23 hrs by broth dilution assay; type: functional, organism-based; summary of the method: as §2
[14] = Cytotoxicity against human HeLa 229 cells assessed as cell viability at 25 uM after 28 hrs using resazurin staining by fluorescence microscopy; type: cell-based; conditions: read-out: Activity
Summary of the method: (§4)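 HeLa 229 viability measured at 50 and 25 µM using resazurin added 4 h before read-out; cell-free wells with medium plus compound exclude chemical reduction of resazurin. Scored relative to DMSO control, plus microscopic scoring; non-toxic defined as at least 70% viability versus control. Triplicates, repeated at least three times.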

[15] = Cytotoxicity against human HeLa 229 cells assessed as cell viability at 50 uM after 28 hrs using resazurin staining by fluorescence microscopy; type: cell-based; conditions: read-out: Activity; summary of the method: as §4
[16] = test system: Chlamydia trachomatis; experiment: Antibacterial activity against Chlamydia trachomatis infected in human HeLa 229 cells after 35 hrs by fluorescence microscopy; type: functional
Summary of the method: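 HeLa 229 monolayers infected with C. trachomatis serovar L2, MOI 0.3; compounds diluted in RPMI 1640 with 10% FCS, 2 mM L-glutamine, 8 µg/mL gentamicin (DMSO final 1%) added 1 h post-infection at 50, 25, 12.5, 6.25, 3.13 µM. 35 h at 37 °C, 5% CO2; methanol fixation, immunostaining, fluorescence microscopy at 200×. MIC = lowest concentration with no intracellular inclusions; duplicates, ≥3 occasions.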

| SMILES | inhibition [1] | inhibition [2] | Activity [3] | inhibition [4] | inhibition [5] | inhibition [6] | Activity [7] | inhibition [8] | Activity [9] | inhibition [10] | inhibition [11] | inhibition [12] | Activity [13] | viability at 28 h, 25 µM [14] | viability at 28 h, 50 µM [15] | MIC [16] |
| --- | --- | --- | --- | --- | --- | --- | --- | --- | --- | --- | --- | --- | --- | --- | --- | --- |
| COc1cc(C(=O)N/N=C/c2ccc(O)c(O)c2O)cc(OC)c1OC | 14% | 31% | inactive | 50% | -10% | 58% | inactive | 19% | inactive | inactive | 62% | 11% | inactive |  |  |  |
| O=C(Cc1ccccc1)N/N=C/c1cc(Br)ccc1O | 10% | 15% | inactive | 26% | 15% | 39% | inactive | 7% | inactive |  | 50% | 4% | inactive | 75% | 74% | 50 µM (≈ 16.7 µg/mL) |
| NC(=O)C(=O)N/N=C/c1c(O)cc(O)cc1O | 17% | 26% | inactive | 51% | -1% | 63% | inactive | 17% | inactive | inactive | 64% | 5% | inactive |  |  |  |
| CCN(CC)c1ccc(/C=N/NC(=O)c2ccc(OC)c(OC)c2)c(O)c1 | 14% | 44% | inactive | 66% |  | 66% | inactive | 29% | inactive | inactive | 56% | 14% | inactive |  |  |  |
| COc1cc(Br)cc(/C=N/NC(=O)Cc2ccccc2)c1O | 12% | 9% | inactive | 22% | 10% | 57% | inactive | 15% | inactive |  | 65% | 18% | inactive | 58% | 33% | inactive |
| O=C(N/N=C/c1cccc(F)c1O)c1ccc([N+](=O)[O-])cc1 | 2% | 19% | inactive | 28% | 1% | 20% | inactive | 4% | inactive |  | 59% | 7% | inactive | 75% | 72% | 50 µM (≈ 15.2 µg/mL) |
| COc1ccc(Br)c(/C=N/NC(=O)c2ccncc2)c1O | 18% | 27% | inactive | 54% |  | 77% | inactive | 18% | inactive | inactive | 35% | 9% | inactive |  |  |  |
| Cc1ccc(C(=O)N/N=C/c2cc(C(C)(C)C)ccc2O)cc1 | 14% | 20% | inactive | 17% | 13% | 24% | inactive | 18% | inactive |  | 25% | 6% | inactive | 80% | 79% | 50 µM (≈ 15.5 µg/mL) |
| O=C(N/N=C/c1ccc(Cl)cc1O)c1ccncc1 | 3% | 27% | inactive | 84% | 5% | 96% | inactive | 4% | inactive |  | 95% | -1% | inactive | 72% | 67% | inactive |
| O=C(N/N=C/c1cc(Br)ccc1O)c1ccccc1Cl | 10% | 11% | inactive | 38% | 10% | 58% | inactive | 13% | inactive |  | 61% | 10% | inactive | 77% | 60% | 50 µM (≈ 17.7 µg/mL) |
| CC(C)(C)c1ccc(O)c(/C=N/NC(=O)Cc2ccccc2)c1 | 9% | 10% | inactive | 26% | 9% | 20% | inactive | 4% | inactive |  | 25% | 13% | inactive | 83% | 79% | inactive |
| COc1cccc(C(=O)N/N=C/c2cc(Br)ccc2O)c1 | 8% | 22% | inactive | 44% | 6% | 71% | inactive | 15% | inactive |  | 77% | 15% | inactive | 73% | 65% | 25 µM (≈ 8.73 µg/mL) |
| COc1ccc(Br)c(/C=N/NC(=O)CC#N)c1O | 17% | 20% | inactive | 25% | -9% | 57% | inactive | 18% | inactive |  | 59% | 12% | inactive |  |  |  |
| COc1ccc(/C=N/NC(=O)CCc2ccc(O)cc2)c(O)c1 | 4% | 12% | inactive | 22% | -2% | 45% | inactive | 16% | inactive |  | 88% | -1% | inactive |  |  |  |
| CCN(CC)c1ccc(/C=N/NC(=O)c2cc(Cl)cc(Cl)c2)c(O)c1 | 22% | 34% | inactive | 43% | -6% | 46% | inactive | 29% | inactive |  | 46% | 19% | inactive |  |  |  |
